Test results published in ChEMBL document CHEMBL4610093, “Bioreductively Activatable Prodrug Conjugates of Combretastatin A-1 and Combretastatin A-4 as Anticancer Agents Targeted toward Tumor-Associated Hypoxia” (J Nat Prod, 2020).

Experiments:
A549 [1] = experiment: Cytotoxicity against human A549 cells incubated for 52 hrs in oxic condition by sulforhodamine B assay; format: functional; settings: A549, 52 h
In short: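 Normoxic arm: A549 cells at 6000 cells/well, 2 h attachment. Serial dilutions from DMSO stocks, top final concentration 50 µg/mL, in duplicate. Drug exposure 4 h under 95% air/5% CO2, then 48 h aerobic culture. Cytotoxicity read by SRB.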

[2] = target: T1, NADPH-cytochrome P450 oxidoreductase (Rattus norvegicus, UniProt P00388); experiment: Substrate activity at rat NADPH-cytochrome P450 oxidoreductase expressed in supersomes assessed as compound cleavage after 90 mins in anaerobic condition by HPLC analysis; settings: read-out: Drug degradation
T1 sequence (P00388 whole entry): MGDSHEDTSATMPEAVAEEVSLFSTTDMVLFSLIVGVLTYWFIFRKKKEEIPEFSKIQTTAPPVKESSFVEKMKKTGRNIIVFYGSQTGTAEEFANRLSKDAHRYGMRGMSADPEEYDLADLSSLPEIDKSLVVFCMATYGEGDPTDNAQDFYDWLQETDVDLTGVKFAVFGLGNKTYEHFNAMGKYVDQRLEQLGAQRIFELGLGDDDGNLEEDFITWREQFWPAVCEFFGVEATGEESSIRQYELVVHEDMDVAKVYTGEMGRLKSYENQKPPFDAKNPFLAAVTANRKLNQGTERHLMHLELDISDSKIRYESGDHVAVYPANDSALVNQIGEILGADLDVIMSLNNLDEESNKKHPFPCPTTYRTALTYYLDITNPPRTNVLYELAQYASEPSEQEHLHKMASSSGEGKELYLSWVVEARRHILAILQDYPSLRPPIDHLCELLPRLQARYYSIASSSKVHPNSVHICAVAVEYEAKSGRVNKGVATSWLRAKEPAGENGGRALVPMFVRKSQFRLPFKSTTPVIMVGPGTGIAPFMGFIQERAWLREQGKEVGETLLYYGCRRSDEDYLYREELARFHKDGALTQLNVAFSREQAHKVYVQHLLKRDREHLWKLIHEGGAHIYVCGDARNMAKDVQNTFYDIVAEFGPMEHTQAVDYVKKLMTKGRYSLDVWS
In short: (§1)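 Rat POR supersomes (0.006 U) with 0.8 mM NADPH, acting on compound diluted from 10 mM DMSO stock into 200 mM potassium phosphate pH 7.4 with 0.1% Triton X-100 and 400 µM protocatechuic acid. Made anaerobic by N2 evacuation/sparging plus 0.08 U protocatechuate dioxygenase. Incubated at 37 °C, quenched with acetonitrile, quantified by HPLC against standard curves; no-POR controls.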

A549 [3] = experiment: Ratio of GI50 for human A549 cells in oxic condition to GI50 for anoxic condition; format: functional
In short: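 A549 cells at 6000 cells/well. Drug exposure 4 h either anaerobic (≤10 ppm O2, preconditioned medium and plates) or under 95% air/5% CO2, then 48 h aerobic. SRB cytotoxicity read in duplicate, top final concentration 50 µg/mL. Ratio taken as oxic over anoxic value.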

[4] = Inhibition of bovine brain tubulin polymerisation preincubated for 15 mins followed by GTP addition and measured for 20 mins by turbidimetry based spectrophotometric method; parameters: species or system Bos taurus
In short: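 Bovine brain tubulin at 1.0 mg/mL (10 µM) in 0.8 M monosodium glutamate (pH 6.6) with 4% DMSO and compound. Preincubated 15 min at 30 °C, chilled, then 0.4 mM GTP added. Temperature jumped from 0 to 30 °C; turbidity at 350 nm followed for 20 min. IC50 is the concentration halving extent of assembly.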

A549 [5] = experiment: Cytotoxicity against human A549 cells incubated for 4 hrs in anoxic condition followed by oxic exposure for 48 hrs by sulforhodamine B assay; format: functional
In short: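 Anoxic arm: A549 cells handled in an anaerobic chamber (≤10 ppm O2) with medium and plates preconditioned ≥48 h. 6000 cells/well, 2 h attachment. Serial dilutions from DMSO stocks, top final concentration 50 µg/mL, in duplicate. 4 h anaerobic drug exposure, then 48 h aerobic, then SRB readout.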

[6] = Stability of the compound in pH 7.4 potassium phosphate buffer assessed as compound hydrolysis after 48 hrs; format: physicochemical; settings: read-out: Drug degradation
Tubulin (Homo sapiens) [7] = target: T2, Tubulin (Homo sapiens) (UniProt P68371+Q9H4B7+P0DPH7+P68366+Q13509+Q71U36+P04350+Q3ZCM7+P07437+P68363+Q9BQE3+Q6PEY2+Q13885+Q9BVA1+Q9BUF5); experiment: Inhibition of [3H]colchicine binding to tubulin (unknown origin) at 5 uM incubated for 10 mins by scintillation counting relative to control; format: protein-complex assay
In short: (§2)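 Purified tubulin at 1.0 µM with 5.0 µM [3H]colchicine, in 1.0 M monosodium glutamate (pH 6.6), 0.5 mg/mL BSA, 0.1 M glucose-1-phosphate, 1.0 mM MgCl2, 1.0 mM GTP and 5% DMSO. Incubated 10 min at 37 °C, then filter-bound radioactivity counted. Percent inhibition taken against no-inhibitor controls, corrected for filter binding without tubulin.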

Tubulin (Homo sapiens) [8] = target: T2, Tubulin (Homo sapiens); experiment: Inhibition of [3H]colchicine binding to tubulin (unknown origin) at 1 uM incubated for 10 mins by scintillation counting relative to control; format: protein-complex assay; in short: as §2
[9] = target: T1, NADPH-cytochrome P450 oxidoreductase; experiment: Substrate activity at rat NADPH-cytochrome P450 oxidoreductase expressed in supersomes assessed as compound cleavage after 24 hrs in anaerobic condition by HPLC analysis; settings: read-out: Activity; in short: as §1
[10] = Solubility of the compound in water; format: physicochemical; settings: buffer
4T1 = experiment: Induction in necrosis in tumor of BALB/C mouse implanted with mouse 4T1 cells harboring firefly luciferase reporter gene at 180 mg/kg, ip measured after 72 to 96 hrs by hematoxylin and eosin staining based assay (reference value: 46%); format: functional
[11] = Solubility of the compound in buffered saline; format: physicochemical; settings: buffer
[12] = Solubility of the compound in DMSO; format: physicochemical

SMILES | GI50 (A549 [1]) | metabolised at 1.5 h [2] | RatioGI50 (A549 [3]) | IC50 [4] | GI50 (A549 [5]) | degraded at 48 h [6] | inhibition (Tubulin (Homo sapiens) [7]) | inhibition (Tubulin (Homo sapiens) [8]) | metabolised at 24 h [9] | solubility [10] | Activity (4T1) | solubility [11] | solubility [12]
COc1cc(/C=C\c2ccc(OC)c(OCc3ccc([N+](=O)[O-])s3)c2OC(C)C)cc(OC)c1OC | 1900 nM | 1.1% | 6.3 | 12000 nM | 300 nM | 1.59% |  |  |  |  |  |  | 
COc1ccc(/C=C\c2cc(OC)c(OC)c(OC)c2)c(O)c1O [COMBRETASTATIN A-1] | 1200 nM |  |  |  | 820 nM |  | 99.6% |  |  |  |  |  | 
COc1cc(/C=C\c2ccc(OC)c(OC(C)c3ccc([N+](=O)[O-])s3)c2O)cc(OC)c1OC (stereo not drawn) | 310 nM | 25.5% | 6.1 | 6200 nM | 51 nM | 0% | 72% |  |  |  |  |  | 
COc1cc(/C=C\c2ccc(OC)c(OCc3ccc([N+](=O)[O-])s3)c2OS(=O)(=O)c2ccc(C)cc2)cc(OC)c1OC | 440 nM |  | 0.85 | > 20000 nM | 520 nM | 0.25% |  |  |  |  |  |  | 
COc1cc(/C=C\c2ccc(OC)c(OC(C)c3ccc([N+](=O)[O-])s3)c2OS(=O)(=O)c2ccc(C)cc2)cc(OC)c1OC (stereo not drawn) | 4600 nM | 13.5% | 1.4 | > 20000 nM | 3300 nM | 0.84% |  |  |  |  |  |  | 
COc1ccc(/C=C\c2cc(OC)c(OC)c(OC)c2)c(OC(C)c2ccc([N+](=O)[O-])s2)c1O (stereo not drawn) | 180 nM | 5.6% | 0.69 | 840 nM | 260 nM | 0.5% | 90% | 34% |  |  |  |  | 
COc1cc(/C=C\c2ccc(OC)c3c2OC(c2ccc([N+](=O)[O-])s2)O3)cc(OC)c1OC (stereo not drawn) | 46 nM |  | 1.4 | 1700 nM | 33 nM |  | 25% |  |  |  |  |  | 
Nc1n[n+]([O-])c2ccccc2[n+]1[O-] [TIRAPAZAMINE] | 63000 nM |  | 9.2 |  | 6800 nM |  |  |  |  |  |  |  | 
COc1ccc(/C=C\c2cc(OC)c(OC)c(OC)c2)c(OCc2ccc([N+](=O)[O-])s2)c1O | 170 nM | 14.2% | 0.61 | 1700 nM | 280 nM | 0% | 92% | 53% |  |  |  |  | 
COc1ccc(/C=C\c2cc(OC)c(OC)c(OC)c2)c(OS(=O)(=O)c2ccc(C)cc2)c1O | 65 nM |  |  | 840 nM | 190 nM |  | 84% | 50% |  |  |  |  | 
COc1ccc(/C=C\c2cc(OC)c(OC)c(OC)c2)cc1OC(C)(C)c1ccc([N+](=O)[O-])s1 | 2200 nM | 25.4% | 41.5 | > 20000 nM | 53 nM | 0.69% | 33% |  | 100% | Insoluble | 47 - 55% | Insoluble | Soluble
COc1ccc(/C=C\c2cc(OC)c(OC)c(OC)c2)cc1OCc1ccc([N+](=O)[O-])s1 | 110 nM | 2.7% | 3.4 | > 20000 nM | 32 nM | 0.35% | 26% |  |  |  |  |  | 
O=[N+]([O-])c1nccn1CC(O)CNCCBr (stereo not drawn) | > 89000 nM |  |  |  | 24000 nM |  |  |  |  |  |  |  | 
COc1cc(/C=C\c2ccc(OC)c(OC(C)c3ccc([N+](=O)[O-])s3)c2OC(C)C)cc(OC)c1OC (stereo not drawn) | 2900 nM | 3.8% | 2.4 | > 20000 nM | 1200 nM | 0.69% |  |  |  |  |  |  | 
COc1ccc(/C=C\c2cc(OC)c(OC)c(OC)c2)cc1O [COMBRETASTATIN A4] | 4.7 nM |  |  |  | 6.1 nM |  |  |  |  |  |  |  | 
COc1ccc(/C=C\c2cc(OC)c(OC)c(OC)c2)c(OC(C)C)c1O | 63 nM |  |  | 820 nM | 46 nM |  | 94% | 72% |  |  |  |  | 
COc1cc(/C=C\c2ccc(OC)c(OCc3ccc([N+](=O)[O-])s3)c2O)cc(OC)c1OC | 320 nM | 17.9% | 0.46 | 4300 nM | 690 nM | 0% | 58% |  |  |  |  |  | 
COc1cc(/C=C\c2ccc(OC)c3c2OC(C)(c2ccc([N+](=O)[O-])s2)O3)cc(OC)c1OC (stereo not drawn) | 550 nM |  | 0.76 | > 20000 nM | 720 nM |  |  |  |  |  |  |  | 
COc1ccc(/C=C\c2cc(OC)c(OC)c(OC)c2)cc1OC(C)c1ccc([N+](=O)[O-])s1 (stereo not drawn) | 150 nM | 4.1% | 4 | > 20000 nM | 38 nM |  | 15% |  |  |  |  |  | 
COc1cc(/C=C\c2ccc(OC)c(OC(C)(C)c3ccc([N+](=O)[O-])s3)c2OC(C)C)cc(OC)c1OC | 1500 nM | 7.6% | 3.1 | 9500 nM | 490 nM | 4.03% |  |  |  |  |  |  | 
